Source: ChEMBL document CHEMBL1671679, “Lack of pharmacokinetic interaction between amdoxovir and reduced- and standard-dose zidovudine in HIV-1-infected individuals” (Antimicrob Agents Chemother, 2010)

Assays:
[1] = test system: Homo sapiens; assay: Apparent oral clearance in HIV-1 infected patient assessed as beta-D-dioxolane guanosine level at 500 mg, po bid on day 10 by LC-MS/MS analysis; assay type: ADME, organism-based; settings: in vivo
Procedure, shortened: (§1)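 Untreated Hispanic HIV-1-infected adults (viral load ≥5,000 copies/ml, CD4 ≥200 cells/mm3). Blood was drawn into DCF-containing EDTA tubes on day 1 (0–12 h) and on day 10 (0–48 h post last dose), then stored at −80°C. Plasma was methanol-extracted with an internal standard and run by LC-MS/MS (2–3,000 ng/ml AMDX/DXG; 2–5,000 ng/ml ZDV). Noncompartmental analysis assumed extravascular input; τ = 12 h; geometric means reported; accumulation was taken as AUCτ day 10/day 1.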

[2] = test system: Homo sapiens; assay: Cmax in HIV-1 infected patient assessed as beta-D-dioxolane guanosine level at 500 mg, po bid on day 10 by LC-MS/MS analysis; assay type: ADME, organism-based; set-up: dose 500 mg, route oral; settings: in vivo; procedure, shortened: as §1
[3] = test system: Homo sapiens; assay: Cmax in HIV-1 infected patient assessed as beta-D-dioxolane guanosine level at 500 mg, po bid on day 1 by LC-MS/MS analysis; assay type: ADME, organism-based; set-up: dose 500 mg, route oral; settings: in vivo; procedure, shortened: as §1
[4] = test system: Homo sapiens; assay: Tmax in HIV-1 infected patient assessed as beta-D-dioxolane guanosine level at 500 mg, po bid on day 10 coadministered with 200 mg, po bid zidovudine by LC-MS/MS analysis; assay type: ADME, organism-based; settings: in vivo
Procedure, shortened: (§2)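 Treatment-naive Hispanic HIV-1-infected adults (≥5,000 RNA copies/ml, CD4 ≥200 cells/mm3). Blood drawn after first dose on day 1 (0–12 h) and after last dose on day 10 (0–48 h) into DCF-containing EDTA tubes to block ex vivo deamination, centrifuged, plasma stored −80°C. Methanol extraction with internal standard, LC-MS/MS (linear 2–3,000 ng ml−1 for AMDX and DXG). Noncompartmental analysis assuming extravascular input; geometric means reported.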

[5] = test system: Homo sapiens; assay: (§3) Ratio of AUC (0 to 12 hrs) in HIV-1 infected patient assessed as beta-D-dioxolane guanosine level at 500 mg, po bid on day 10 coadministered with 300 mg, po bid zidovudine to AUC (0 to 12 hrs) in HIV-1 infected patient assessed as beta-D-dioxolane guanosine level at 500 mg, po bid on day 1 coadministered with 300 mg, po bid zidovudine; assay type: ADME, organism-based; settings: in vivo; procedure, shortened: as §1
[6] = test system: Homo sapiens; assay: AUC (0 to 12 hrs) in HIV-1 infected patient assessed as beta-D-dioxolane guanosine level at 500 mg, po bid on day 10 coadministered with 300 mg, po bid zidovudine by LC-MS/MS analysis; assay type: ADME, organism-based, Plasma; set-up: time < 12 hr, dose 500 mg, route oral; settings: in vivo; procedure, shortened: as §1
[7] = test system: Homo sapiens; assay: Tmax in HIV-1 infected patient assessed as beta-D-dioxolane guanosine level at 500 mg, po bid on day 10 coadministered with 300 mg, po bid zidovudine by LC-MS/MS analysis; assay type: ADME, organism-based; settings: in vivo; procedure, shortened: as §2
[8] = test system: Homo sapiens; assay: Cmax in HIV-1 infected patient assessed as beta-D-dioxolane guanosine level at 500 mg, po bid on day 10 coadministered with 200 mg, po bid zidovudine by LC-MS/MS analysis; assay type: ADME, organism-based; set-up: dose 500 mg, route oral; settings: in vivo; procedure, shortened: as §1
[9] = test system: Homo sapiens; assay: Half life in HIV-1 infected patient assessed as beta-D-dioxolane guanosine level at 500 mg, po bid on day 10 by LC-MS/MS analysis; assay type: ADME, organism-based; settings: in vivo; procedure, shortened: as §1
[10] = Drug level in HIV-1 infected patient urine assessed as beta-D-dioxolane guanosine level at 500 mg, po bid on day 10 coadministered with 300 mg, po bid zidovudine by LC-MS/MS analysis; assay type: ADME, organism-based; settings: human, in vivo
Procedure, shortened: (§4)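 At steady state (day 10), urine collected over one 12-h dose interval was analyzed by LC-MS/MS for AMDX, DXG, ZDV and ZDV-5′-O-glucuronide. Samples were diluted 100-fold, and the assay was linear from 1 to 500 μg/ml. Results are expressed as percentage of the dose recovered as each analyte (geometric means). Subjects were untreated HIV-1-infected adults.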

[11] = test system: Homo sapiens; assay: Apparent oral clearance in HIV-1 infected patient assessed as beta-D-dioxolane guanosine level at 500 mg, po bid on day 10 coadministered with 200 mg, po bid zidovudine by LC-MS/MS analysis; assay type: ADME, organism-based; settings: in vivo; procedure, shortened: as §1
[12] = Drug level in HIV-1 infected patient urine assessed as beta-D-dioxolane guanosine level at 500 mg, po bid on day 10 coadministered with 200 mg, po bid zidovudine by LC-MS/MS analysis; assay type: ADME, organism-based; settings: human, in vivo; procedure, shortened: as §4
[13] = test system: Homo sapiens; assay: Half life in HIV-1 infected patient assessed as beta-D-dioxolane guanosine level at 500 mg, po bid on day 1 by LC-MS/MS analysis; assay type: ADME, organism-based; settings: in vivo; procedure, shortened: as §1
[14] = test system: Homo sapiens; assay: AUC (0 to 12 hrs) in HIV-1 infected patient assessed as beta-D-dioxolane guanosine level at 500 mg, po bid on day 10 by LC-MS/MS analysis; assay type: ADME, organism-based, Plasma; set-up: dose 500 mg, time < 12 hr, route oral; settings: in vivo; procedure, shortened: as §1
[15] = test system: Homo sapiens; assay: AUC (0 to 12 hrs) in HIV-1 infected patient assessed as beta-D-dioxolane guanosine level at 500 mg, po bid on day 10 coadministered with 200 mg, po bid zidovudine by LC-MS/MS analysis; assay type: ADME, organism-based, Plasma; set-up: time < 12 hr, dose 500 mg, route oral; settings: in vivo; procedure, shortened: as §1
[16] = test system: Homo sapiens; assay: Apparent oral clearance in HIV-1 infected patient assessed as beta-D-dioxolane guanosine level at 500 mg, po bid on day 10 coadministered with 300 mg, po bid zidovudine by LC-MS/MS analysis; assay type: ADME, organism-based; settings: in vivo; procedure, shortened: as §1
[17] = test system: Homo sapiens; assay: Half life in HIV-1 infected patient assessed as beta-D-dioxolane guanosine level at 500 mg, po bid on day 10 coadministered with 200 mg, po bid zidovudine by LC-MS/MS analysis; assay type: ADME, organism-based; settings: in vivo; procedure, shortened: as §1
[18] = test system: Homo sapiens; assay: as §3, with “200” for “300”; assay type: ADME, organism-based; settings: in vivo; procedure, shortened: as §1
[19] = test system: Homo sapiens; assay: Cmax in HIV-1 infected patient assessed as beta-D-dioxolane guanosine level at 500 mg, po bid on day 10 coadministered with 300 mg, po bid zidovudine by LC-MS/MS analysis; assay type: ADME, organism-based; set-up: dose 500 mg, route oral; settings: in vivo; procedure, shortened: as §1
[20] = Drug level in HIV-1 infected patient urine assessed as beta-D-dioxolane guanosine level at 500 mg, po bid on day 10 by LC-MS/MS analysis; assay type: ADME, organism-based; settings: human, in vivo; procedure, shortened: as §4
[21] = test system: Homo sapiens; assay: Tmax in HIV-1 infected patient assessed as beta-D-dioxolane guanosine level at 500 mg, po bid on day 10 by LC-MS/MS analysis; assay type: ADME, organism-based; settings: in vivo; procedure, shortened: as §2
[22] = test system: Homo sapiens; assay: Ratio of AUC (0 to 12 hrs) in HIV-1 infected patient assessed as beta-D-dioxolane guanosine level at 500 mg, po bid on day 10 to AUC (0 to 12 hrs) in HIV-1 infected patient assessed as beta-D-dioxolane guanosine level at 500 mg, po bid on day 1; assay type: ADME, organism-based; settings: in vivo; procedure, shortened: as §1
[23] = test system: Homo sapiens; assay: Half life in HIV-1 infected patient assessed as beta-D-dioxolane guanosine level at 500 mg, po bid on day 10 coadministered with 300 mg, po bid zidovudine by LC-MS/MS analysis; assay type: ADME, organism-based; settings: in vivo; procedure, shortened: as §1

CL/F [1]: 14.7 mL/min/kg
Cmax [2]: 1545 ng/mL
Cmax [3]: 1272 ng/mL
Tmax [4]: 1.5 h
Ratio AUC [5]: 1.19
AUC [6]: 7658 ng·h/mL
Tmax [7]: 1.8 h
Cmax [8]: 1315 ng/mL
t1/2 [9]: 17.6 h
Drug uptake [10]: 27.7%
CL/F [11]: 15.8 mL/min/kg
Drug uptake [12]: 26.2%
t1/2 [13]: 2.5 h
AUC [14]: 6834 ng·h/mL
AUC [15]: 6225 ng·h/mL
CL/F [16]: 15.2 mL/min/kg
t1/2 [17]: 14.7 h
Ratio AUC [18]: 0.91
Cmax [19]: 1908 ng/mL
Drug uptake [20]: 25.3%
Tmax [21]: 1.3 h
Ratio AUC [22]: 1.18
t1/2 [23]: 14.8 h
Compound: Nc1nc2c(ncn2[C@H]2CO[C@@H](CO)O2)c(=O)[nH]1
